High-throughput results deposited in PubChem BioAssay by The Scripps Research Institute Molecular Screening Center.
This is a sample that favours compounds with a hit; in the whole collection about 2.7% have one here.
CHO parental Ca = ATP-evoked calcium signal inhibitors, parental CHO, primary screen, counter-screen for OX1R antagonist project, cell-based, fluorescence, Fluo-8 calcium dye; inhibition, % at 5.6 µM; parental CHO-K1, ATP-induced calcium, Fluo-8 fluorescence; AID 463079, 2010; hit rate 0.63% among 330,000;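 active = inhibition above that plate's mean sample inhibition plus 3 SD, cut at about 26% in these data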
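Test system: parental CHO cells; detection: calcium-sensitive Fluo-8 fluorescence; evaluation: percent inhibition of calcium signal; also added: ATP as calcium-mobilizing challenge; repeats: one well per compound; control set: ATP-challenged DMSO wells low, unchallenged DMSO wells high; compound: single nominal dose of 5.6 µM per compound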
OX1R antag-1 = OX1R (HCRTR1) antagonists, primary screen, fluorescence, CHO/OX1R cells, Fluo-8 calcium, orexin A. Orexin/Hypocretin receptor type 1 (Homo sapiens), O43613. Fluo-8 calcium fluorescence. inhibition, % at 5 µM. hit rate 0.43% among 330,000;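 active = inhibition above its plate's threshold, mean inhibition of all tested compounds on the plate plus 3 SD, cut at about 37% in these data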
Target sequence (O43613 whole entry, looked up): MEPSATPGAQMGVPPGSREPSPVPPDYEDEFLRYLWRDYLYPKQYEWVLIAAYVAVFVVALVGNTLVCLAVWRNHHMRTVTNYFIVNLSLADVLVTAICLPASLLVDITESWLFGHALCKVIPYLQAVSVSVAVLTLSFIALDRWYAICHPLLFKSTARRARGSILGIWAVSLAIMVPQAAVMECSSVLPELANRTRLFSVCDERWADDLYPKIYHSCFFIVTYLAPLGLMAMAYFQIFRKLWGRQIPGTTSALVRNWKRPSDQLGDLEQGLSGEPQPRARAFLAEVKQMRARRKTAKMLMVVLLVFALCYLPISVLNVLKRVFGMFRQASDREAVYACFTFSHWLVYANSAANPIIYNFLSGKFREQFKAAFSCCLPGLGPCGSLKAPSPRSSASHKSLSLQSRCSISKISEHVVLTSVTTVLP
OXTR potentiator = human OXTR potentiators, primary screen, fluorescence, CHO-OTR cells, Fluo-8 calcium. Oxytocin receptor (Homo sapiens), P30559. Fluo-8 calcium fluorescence, potentiator mode; 0% = oxytocin EC15, 100% = EC100. activation, % at 3 µM. hit rate 0.061% among 320,000. AID 2445, 2010;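 active = activation above that plate's cutoff, the mean activation of tested compounds plus 3 SD, cut at about 6.6% in these data, passing the limit was not always enough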
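Assay system: CHO cell line stably expressing human OTR. Reagent: EC15 oxytocin agonist. Dosing: single dose, 3.0 µM nominal final compound concentration. Timing: compound 6 min at room temperature before oxytocin, 100 s read. Signal: kinetic Fluo-8 calcium fluorescence. Controls: oxytocin EC15 low and EC100 high.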
OXTR ag = human OXTR agonists, primary screen, fluorescence, CHO-OTR cells, Fluo-8 calcium; hit rate 0.32% among 320,000; activation, % at 3 µM; AID 2435, 2010; Oxytocin receptor (Homo sapiens), P30559; Fluo-8 calcium fluorescence; normalized: DMSO 0%, oxytocin 100%;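 active = activation above the mean of all tested compounds plus 3 SD, cutoff set per screening run, cut at about 20% in these data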;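 note: peak over basal fluorescence ratio from a 100 s FLIPR kinetic read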
V1aR counter = agonists of human V1a receptor, primary screen, counter-screen for OXTR agonist project, fluorescence, CHO-V1R cells. Fluo-8 calcium fluorescence, agonist mode; 0% DMSO, 100% 3 nM vasopressin. activation, % at 3 µM. hit rate 0.25% among 320,000;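 active = activation above the mean activation of all tested compounds plus 3 SD, per screening run, cut at about 20% in these data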;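 note: signal is peak over basal fluorescence ratio across a 100 second FLIPR read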
OX1R antag-2 = antagonists of human orexin 1 receptor (OX1R); OX1R-expressing cells, FRET antagonist read-out; inhibition, % at 6.6 µM; hit rate 1.8% among 330,000; AID 485270, 2010; in the data active = inhibition mostly above about 38%, no sharp cut-off; inactive = mostly below about 40%
Numbers stand for hits; n = inactive.

SMILES | CHO parental Ca | OX1R antag-1 | OXTR potentiator | OXTR ag | V1aR counter | OX1R antag-2
COC(=O)C1=C(C)NC(=S)NC1c1ccc(-c2cc(Cl)ccc2Cl)o1 (stereo unspecified) | n | n | n | n | n | 56
O=C(OCC#CCSc1nnc(-c2cccc3ccccc23)o1)c1cccs1 | n | n | n | n | n | 56
O=C(COc1ccc2ccccc2c1)Nc1cccnc1Cl | n | n | n | n | n | n
COc1ccc(C(=O)Nc2cccc3c2CCCC3)c(OC)c1 | n | n | n | n | n | 57
COc1cc2[nH]c3c(Cl)ncnc3c2cc1OC | n | n | n | n | n | n
Cc1ccccc1CSCC(=O)N1CCN(c2ccccc2)CC1 | n | n | n | n | n | n
Cc1ccc(-c2nc(SCC(=O)Nc3cc(C)on3)c3c(=O)n(C)c(=O)n(C)c3n2)cc1 | n | n | n | n | n | n
C=CCOc1cccc(/C=C/c2nc3ccccc3c(=O)[nH]2)c1 | n | n | n | n | n | n
CC1(c2ccc3ccccc3c2)NC(=O)N(CC(=O)Nc2ncccc2O)C1=O (stereo unspecified) | n | n | n | n | n | n
CC(C)C(=O)Nc1ccc2nn(-c3ccccc3)nc2c1 | n | n | n | n | n | 63
O=C1c2ccccc2C(=O)N1CCCCCc1nc(-c2ccccc2)no1 | n | n | n | n | n | 74
Cc1onc(-c2ccccc2)c1C(=O)NNC(=S)NC(=O)/C=C/c1ccccc1 | n | n | n | 35.2 | 46.5 | n
O=C(CCn1ccc2cc(S(=O)(=O)N3CCCC3)ccc21)NCCc1ccccc1 | n | n | n | n | n | n
O=C(CSc1nc(-c2ccccc2)c(-c2ccccc2)o1)NCCCO | n | n | n | n | n | n
COc1ccc(CC(=O)N(C)CC(=O)Nc2ccc(F)cc2)cc1S(=O)(=O)N1CCOCC1 | n | n | n | n | n | n
COc1ccc(-c2cc(C)no2)cc1S(=O)(=O)N1CCOc2ccc(C)cc21 | n | n | n | n | n | n
CC(=O)c1ccc(NC(=O)c2ccc3nc(C)sc3c2)cc1 | n | n | n | n | n | 60.9
O=C(O)c1ccc(NCc2cccnc2)c([N+](=O)[O-])c1 | n | n | n | n | n | 55
Cn1ncc(C(=O)N=S(C)(=O)c2ccccc2)c1[N+](=O)[O-] (stereo unspecified) | n | n | n | n | n | n
CS(=O)(=O)c1ccccc1C(=O)Nc1ccc(-c2nc3ccccc3[nH]2)cc1 | n | n | n | n | n | n
COc1cccc(/C=N/Nc2nc3ccccc3n3cnnc23)c1O | n | n | n | n | n | 67
Cc1[nH]c2ccccc2c1/C=N/NC(=O)c1cc(-c2ccccc2)n[nH]1 | n | n | n | n | n | 70.0
CCCNC(=O)c1ccc(N2CCC3(CC2)CC(c2ccccc2)=NO3)c(NC(=O)Cc2ccc(F)cc2)c1 | n | n | n | n | n | n
CC1CCC2(CC1)NC(=O)N(CC(=O)Nc1cccc(C#N)c1)C2=O (stereo unspecified) | n | n | n | n | n | n
CN(C)c1nc(Cl)nc(N(C#N)CCOc2ccccc2)n1 | n | n | n | n | n | n
SMILES | CHO parental Ca | OX1R antag-1 | OXTR potentiator | OXTR ag | V1aR counter | OX1R antag-2
COc1ccccc1/C=C/C(=O)OCC(=O)c1c[nH]c2ccccc12 | n | n | n | n | n | 42
O=C(Cc1ccc(Cl)cc1)Nc1cccc(S(=O)(=O)Nc2ccccc2F)c1 | n | n | n | n | n | n
Cc1ccccc1NS(=O)(=O)c1ccc(NC(=O)CSCc2ccc(Br)cc2)cc1 | 31 | n | n | n | n | n
C=C(C)C(O)CC/C(C)=C/Cc1c(O)ccc(C(=O)/C=C/c2ccc(O)cc2)c1O (stereo unspecified) | 30.9 | n | n | n | n | n
COc1cc(/C=N/Nc2snc(SC)c2C#N)ccc1O | n | n | n | n | n | 81
CCn1c(Cn2nnc(-c3ccccc3)n2)nnc1SCC(=O)Nc1ccc(C(C)=O)cc1 | n | n | n | n | n | n
Cc1cc(/C=N/n2cnnc2)c(C)n1-c1ccc(OCc2ccc(Cl)cc2Cl)cc1 | 45 | 53 | n | n | n | n
Cc1cc(=O)[nH]c(SCC(=O)C23CC4CC(CC(C4)C2)C3)c1C#N | n | n | n | n | n | 39.5
